SMILES strings stand for the structures. The source made the active and inactive calls. The calls are words filed in the database; no cut-off is given here.

The results in this text go back to ChEMBL document CHEMBL1151849, “Antioxidant hydroquinones substituted by beta-1,6-linked oligosaccharides in wheat germ” (J Nat Prod, 2009).

Assay [1] has as its system Radical scavenging activity. Briefly: Antioxidant activity assessed as ABTS radical cation scavenging activity by TEAC assay.
The nature of assay [2]: Antioxidant activity assessed as trolox equivalents of ABTS radical scavenging activity by TEAC assay. The assay is classed as functional. In outline: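 ABTS radical cation generated from 7 mM ABTS plus 2.5 mM K2S2O8 in water, kept dark at room temperature 16-18 h, then diluted in aqueous 50% EtOH to A734 0.70 ± 0.02. 10.0, 20.0 or 30.0 µL of 1.00 mM aqueous compound added to 2.00 mL radical solution. A734 decrease recorded from 15 s to 5 min. Calibration curves compared with Trolox, expressed as mM Trolox equivalent to 1 mM compound.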

Assay [3] deals with Nucleic Acid. Briefly: Protection against H2O2-induced DNA damaging activity of pBR322 assessed as induction of single stranded breaks by gel electrophoresis. Particulars: Escherichia coli. The procedure, abridged: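 pBR322 plasmid (100 ng) incubated 1 h at 37 °C in 100 mM sodium phosphate pH 7.4 with 0.3% H2O2 and 30, 100, 300 ng or 1 µg compound. Reaction volume was 12 µL. Analysed on a 0.7% agarose gel run 1.5 h at 80 V, stained with 0.5 µg/mL ethidium bromide for 15 min, then imaged under UV.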

For the compound `COc1cc(O[C@@H]2O[C@H](CO[C@@H]3O[C@H](CO)[C@@H](O)[C@H](O)[C@H]3O)[C@@H](O)[C@H](O)[C@H]2O)cc(OC)c1O`, the result in assay [1] was Active. For the same compound, the Activity in assay [2] turned out to be 0.85.
As to `OC[C@H]1O[C@@H](OC[C@H]2O[C@@H](OC[C@H]3O[C@@H](Oc4ccc(O)cc4)[C@H](O)[C@@H](O)[C@@H]3O)[C@H](O)[C@@H](O)[C@@H]2O)[C@H](O)[C@@H](O)[C@@H]1O`, the Activity in assay [2] was 1.12.
As to `COc1cc(O[C@@H]2O[C@H](CO[C@@H]3O[C@H](CO[C@@H]4O[C@H](CO[C@@H]5O[C@H](CO)[C@@H](O)[C@H](O)[C@H]5O)[C@@H](O)[C@H](O)[C@H]4O)[C@@H](O)[C@H](O)[C@H]3O)[C@@H](O)[C@H](O)[C@H]2O)ccc1O`, the result in assay [1] was Active. In addition, in assay [2], the Activity came to 0.88.
The like results for `COc1cc(O[C@@H]2O[C@H](CO[C@@H]3O[C@H](CO)[C@@H](O)[C@H](O)[C@H]3O)[C@@H](O)[C@H](O)[C@H]2O)ccc1O` were, in that order, “Active” and 0.94.
For the compound `COc1cc(O[C@@H]2O[C@H](CO[C@@H]3O[C@H](CO[C@@H]4O[C@H](CO)[C@@H](O)[C@H](O)[C@H]4O)[C@@H](O)[C@H](O)[C@H]3O)[C@@H](O)[C@H](O)[C@H]2O)ccc1O`, the Activity result in assay [3] is “Dose-dependent effect”; in assay [2], 0.97. Also, the result in assay [1] was Active.
Regarding `COc1cc(O[C@@H]2O[C@H](CO[C@@H]3O[C@H](CO[C@@H]4O[C@H](CO)[C@@H](O)[C@H](O)[C@H]4O)[C@@H](O)[C@H](O)[C@H]3O)[C@@H](O)[C@H](O)[C@H]2O)cc(OC)c1O`, the outcome in assay [1] was Active. Also, the Activity in assay [2] amounted to 0.8.
Regarding `COc1cc(O)ccc1O[C@@H]1O[C@H](CO[C@@H]2O[C@H](CO[C@@H]3O[C@H](CO)[C@@H](O)[C@H](O)[C@H]3O)[C@@H](O)[C@H](O)[C@H]2O)[C@@H](O)[C@H](O)[C@H]1O`, the Activity in assay [2] stood at 1.76.
